≈ marks a conversion by molar mass, not a printed value. Where a SMILES comes first, the peptide text is derived from it.
Experiments:
[1] = system: Salmonella typhimurium; test: Antibacterial activity against Salmonella typhimurium ATCC 14028 measured after 24 hrs; format: functional, Salmonella enterica subsp. enterica serovar Typhimurium
In short: (§1)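 Broth microdilution adapted from NCCLS. Mid-log bacteria were diluted in MHB to a final (0.5–1) × 10^5 CFU mL−1. Peptides were serially diluted in 0.2% BSA and mixed with an equal volume of cells. After 24 h at 37 °C, MIC was read at A492 as the lowest concentration inhibiting 95% of growth. At least three independent experiments, each with three technical replicates.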

[2] = system: Escherichia coli; test: Antibacterial activity against Escherichia coli ATCC 25922 measured after 18 to 24 hrs in presence of NH4Cl; format: functional
[3] = system: Escherichia coli; test: Antibacterial activity against Escherichia coli ATCC 25922 measured after 18 to 24 hrs in presence of NaCl; format: functional
[4] = Antibacterial activity against Salmonella pullorum ATCC 7913 measured after 24 hrs; format: functional, Salmonella enterica subsp. enterica serovar Pullorum; settings: Salmonella enterica, ATCC 7913, 24 h; in short: as §1
[5] = system: Candida albicans; test: Antifungal activity against Candida albicans cgmcc2.2086 measured after 48 hrs in presence of KCl by broth microdilution method; format: functional
[6] = system: Escherichia coli; test: Antibacterial activity against Escherichia coli UB1005 measured after 24 hrs; format: functional; in short: as §1
[7] = system: Staphylococcus aureus; test: Antibacterial activity against methicillin-resistant Staphylococcus aureus ATCC 43300 measured after 24 hrs; format: functional
In short: (§2)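 Broth microdilution modified from NCCLS. Mid-log bacteria at (0.5–1) × 10^5 CFU mL−1 in MHB, mixed with peptides serially diluted in 0.2% BSA. Incubated 24 h at 37 °C, read at A492. MIC taken as lowest concentration giving 95% growth inhibition. At least three independent experiments, each with three technical replicates.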

[8] = system: Candida albicans; test: Antifungal activity against Candida albicans cgmcc2.2086 measured after 48 hrs by broth microdilution method; format: functional
In short: (§3)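 Modified CLSI M27-A2 microdilution. Yeast colonies were diluted in MOPS-buffered RPMI 1640 to a final (0.5–1) × 10^3 CFU mL−1 and mixed with an equal volume of peptide serially diluted in 0.2% BSA. After 48 h at 28 °C, MIC was read at A492 as the lowest concentration inhibiting 95% of growth. At least three independent experiments, each with three technical replicates.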

[9] = system: Candida parapsilosis; test: Antifungal activity against Candida parapsilosis cgmcc2.3989 measured after 48 hrs by broth microdilution method; format: functional; in short: as §3
[10] = system: Escherichia coli; test: Antibacterial activity against Escherichia coli ATCC 25922 measured after 18 to 24 hrs in presence of MgCl2; format: functional
[11] = system: Staphylococcus aureus; test: Antibacterial activity against Staphylococcus aureus ATCC 29213 measured after 24 hrs; format: functional; in short: as §2
[12] = system: Candida albicans; test: Antifungal activity against Candida albicans cgmcc2.2086 measured after 48 hrs in presence of CaCl by broth microdilution method; format: functional
[13] = system: Escherichia coli; test: Bactericidal activity against Escherichia coli ATCC 25922 incubated for 24 hrs followed by replating on agar plate and measured after overnight incubation; format: functional; settings: for MBC: ATCC 25922, 24 h, read-out: MBC>99.9
In short: (§4)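 After the 24 h, 37 °C MHB microdilution (0.5–1 × 10^5 CFU mL−1 inoculum, peptides diluted in 0.2% BSA), 50 μL from each well was plated on agar and incubated overnight. MBC was taken as the lowest concentration killing >99.9% of cells. Three or more independent experiments, each with triplicate technical replicates.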

[14] = system: Staphylococcus aureus; test: Bactericidal activity against Staphylococcus aureus ATCC 25923 incubated for 24 hrs followed by replating on agar plate and measured after overnight incubation; format: functional; settings: for MBC: ATCC 25923, 24 h, read-out: MBC>99.9
In short: (§5)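 After the 24 h, 37 °C MHB microdilution MIC assay, 50 μL from each well was plated on agar and incubated overnight. MBC taken as lowest peptide concentration killing >99.9% of cells. At least three independent experiments, each with three technical replicates.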

[15] = system: Erythrocyte; test: Hemolytic activity in human RBC measured after 1 hr; format: ADME, cell-based
In short: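 Fresh healthy-donor human erythrocytes at ~1% (v/v) in PBS pH 7.4, mixed 1:1 with peptide (1–128 µM), 1 h at 37 °C. After centrifugation at 1000×g, supernatant hemoglobin read at 576 nm. Untreated cells set 0% and 0.1% Triton X-100 set 100%. MHC defined as the concentration giving >10% hemolysis. Three or more independent experiments, triplicates.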

[16] = system: Pseudomonas aeruginosa; test: Antibacterial activity against Pseudomonas aeruginosa ATCC 27853 measured after 24 hrs; format: functional; in short: as §1
[17] = system: Staphylococcus aureus; test: Antibacterial activity against Staphylococcus aureus ATCC 29213 measured after 18 to 24 hrs in presence of CaCl2; format: functional
[18] = system: Escherichia coli; test: Bactericidal activity against Escherichia coli K88 incubated for 24 hrs followed by replating on agar plate and measured after overnight incubation; format: functional; settings: for MBC: K88, 24 h, read-out: MBC>99.9
In short: (§6)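 Mid-log bacteria diluted in MHB to (0.5–1) × 10^5 CFU/mL and mixed 1:1 with peptide serially diluted in 0.2% BSA. After 24 h at 37 °C, 50 μL of each mixture was plated on agar and incubated overnight. MBC taken as the lowest concentration killing >99.9% of cells. At least three independent experiments, each with three technical replicates.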

[19] = Therapeutic index, ratio of MHC10 for hemolytic activity in human RBC to MIC95 against Candida parapsilosis cgmcc2.3989; format: toxicity; settings: human red blood cells (erythrocytes), read-out: TI
In short: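 Therapeutic index = MHC divided by MIC. MHC is the lowest concentration giving >10% lysis of human RBC (1 h, 37 °C, 1-128 µM, A576). MIC is 95% growth inhibition by broth microdilution: bacteria in MHB 24 h at 37 °C; Candida in MOPS-buffered RPMI 1640 at (0.5–1) × 10^3 CFU mL−1, 48 h at 28 °C.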

[20] = system: Escherichia coli; test: Antibacterial activity against Escherichia coli ATCC 25922 measured after 18 to 24 hrs in presence of ZnCl2; format: functional
[21] = system: Escherichia coli; test: Bactericidal activity against Escherichia coli 078 incubated for 24 hrs followed by replating on agar plate and measured after overnight incubation; format: functional; settings: for MBC: Escherichia coli, 078, 24 h, read-out: MBC>99.9; in short: as §4
[22] = system: Staphylococcus epidermidis; test: Bactericidal activity against Staphylococcus epidermidis ATCC 12228 incubated for 24 hrs followed by replating on agar plate and measured after overnight incubation; format: functional; settings: for MBC: ATCC 12228, 24 h, read-out: MBC>99.9; in short: as §6
[23] = system: Salmonella typhimurium; test: Bactericidal activity against Salmonella typhimurium C7731 incubated for 24 hrs followed by replating on agar plate and measured after overnight incubation; format: functional, Salmonella enterica subsp. enterica serovar Typhimurium; settings: for MBC: Salmonella enterica, C7731, 24 h, read-out: MBC>99.9; for MBC>99.9: Salmonella enterica subsp. enterica serovar Typhimurium; in short: as §6
[24] = system: Staphylococcus aureus; test: Bactericidal activity against Staphylococcus aureus ATCC 29213 incubated for 24 hrs followed by replating on agar plate and measured after overnight incubation; format: functional; settings: for MBC: ATCC 29213, 24 h, read-out: MBC>99.9; in short: as §5
[25] = Salmonella enterica, ATCC 14028, 24 h
[26] = Lodderomyces parapsilosis, cgmcc2.3989, 48 h
[27] = Salmonella enterica subsp. enterica serovar Typhimurium

Compound | MIC95 [1, 25] [µM] | MIC95 [2] [µM] | MIC95 [3] [µM] | MIC95 [4] [µM] | MIC95 ([5]; cgmcc2.2086, 48 h) [µM] | MIC95 ([6]; UB1005, 24 h) [µM] | MIC95 ([7]; ATCC 43300, 24 h) [µM] | MIC95 ([8]; cgmcc2.2086, 48 h) [µM] | MIC95 [9, 26] [µM] | MIC95 [10] [µM] | MIC95 ([11]; ATCC 29213, 24 h) [µM] | MIC95 ([12]; cgmcc2.2086, 48 h) [µM] | MBC [13] [µM] | MBC [14] [µM] | MHC10 [15] [µM] | MIC95 ([16]; ATCC 27853, 24 h) [µM] | MIC95 [17] [µM] | MBC [18] [µM] | selectivity ratio [19] | MIC95 [20] [µM] | other results
CC[C@H](C)[C@H](NC(=O)[C@H](CCCCN)NC(=O)[C@H](C)NC(=O)[C@H](C)N)C(=O)N[C@H](C(=O)N[C@@H](CC(C)C)C(=O)N[C@@H](CC(N)=O)C(=O)N1CCC[C@H]1C(=O)N[C@@H](CCCCN)C(=O)N[C@@H](Cc1ccccc1)C(=O)N[C@@H](CCCNC(=N)N)C(=O)N[C@@H](CS)C(=O)N[C@@H](CCCCN)C(=O)N[C@@H](C)C(=O)N[C@@H](C)C(=O)N[C@@H](Cc1ccccc1)C(=O)N[C@@H](CS)C(N)=O)[C@@H](C)CC (H-AAKIILNPKFRCKAAFC-NH2) | 64 (≈ 121 µg/mL) | 32 | > 128 | 64 (≈ 121 µg/mL) | > 128 | 64 (≈ 121 µg/mL) | > 128 | > 128 | > 128 | 64 | > 128 | > 128 | 64 (≈ 121 µg/mL) | > 128 | 32 | > 128 | > 128 | 64 (≈ 121 µg/mL) | 0.25 | 64 | 
CC(C)(O/N=C(\C(=O)N[C@@H]1C(=O)N2C(C(=O)[O-])=C(C[n+]3ccccc3)CS[C@H]12)c1csc(N)n1)C(=O)O [CEFTAZIDIME] | 1 (≈ 0.547 µg/mL) | 2 | 4 | 1 (≈ 0.547 µg/mL) | > 128 | 1 (≈ 0.547 µg/mL) | 16 (≈ 8.75 µg/mL) | > 128 | > 128 | 2 | 16 (≈ 8.75 µg/mL) | > 128 | 2 (≈ 1.09 µg/mL) | 32 (≈ 17.5 µg/mL) |  | 2 (≈ 1.09 µg/mL) | 32 | 1 (≈ 0.547 µg/mL) |  | 2 | MBC [21]: 0.5 µM (≈ 0.273 µg/mL); MBC [22]: 32 µM (≈ 17.5 µg/mL); MBC [23]: 1 µM (≈ 0.547 µg/mL); MBC [24]: 16 µM (≈ 8.75 µg/mL)
CC[C@H](C)[C@H](NC(=O)CN)C(=O)NCC(=O)N[C@@H](C)C(=O)N[C@H](C(=O)N[C@@H](CC(C)C)C(=O)N[C@@H](CCCCN)C(=O)N[C@H](C(=O)N[C@@H](CC(C)C)C(=O)N[C@H](C(=O)N[C@H](C(=O)NCC(=O)N[C@@H](CC(C)C)C(=O)N1CCC[C@H]1C(=O)N[C@@H](C)C(=O)N[C@@H](CC(C)C)C(=O)N[C@H](C(=O)N[C@@H](CO)C(=O)N[C@@H](Cc1c[nH]c2ccccc12)C(=O)N[C@H](C(=O)N[C@@H](CCCCN)C(=O)N[C@@H](CCCNC(=N)N)C(=O)N[C@@H](CCCCN)C(=O)N[C@@H](CCCNC(=N)N)C(=O)N[C@@H](CCC(N)=O)C(=O)N[C@@H](CCC(N)=O)C(N)=O)[C@@H](C)CC)[C@@H](C)CC)[C@@H](C)O)[C@@H](C)O)C(C)C)C(C)C [MELITTIN] | 2 (≈ 5.69 µg/mL) | 2 | 4 | 2 (≈ 5.69 µg/mL) | 4 | 2 (≈ 5.69 µg/mL) | 1 (≈ 2.85 µg/mL) | 4 (≈ 11.4 µg/mL) | 2 (≈ 5.69 µg/mL) | 4 | 4 (≈ 11.4 µg/mL) | 8 | 4 (≈ 11.4 µg/mL) | 8 (≈ 22.8 µg/mL) | 1 | 2 (≈ 5.69 µg/mL) | 8 | 2 (≈ 5.69 µg/mL) | 0.32 | 2 | MBC [21]: 2 µM (≈ 5.69 µg/mL); MBC [22]: 4 µM (≈ 11.4 µg/mL); MBC [23]: 4 µM (≈ 11.4 µg/mL); MBC [24]: 8 µM (≈ 22.8 µg/mL)
GENTAMICIN |  | 1 | 4 |  |  |  |  |  |  | 1 |  |  |  |  |  |  | 4 |  |  | 1 | MIC95 [1, 27]: 2 µM; MIC95 [5]: > 128 µM; MIC95 [6]: 0.5 µM; MBC>99.9 [21]: 0.5 µM; MIC95 [7]: 8 µM; MIC95 [8]: > 128 µM; MIC95 [9]: > 128 µM; MBC>99.9 [22]: 2 µM; MIC95 [11]: 1 µM; MIC95 [12]: > 128 µM; MBC>99.9 [23]: 2 µM; MBC>99.9 [13]: 1 µM; MBC>99.9 [14]: 1 µM; MIC95 [16]: 1 µM; MBC>99.9 [24]: 1 µM; MBC>99.9 [18]: 1 µM
POLYMYXIN B |  | 2 | 4 |  |  |  |  |  |  | 1 |  |  |  |  |  |  | 64 |  |  | 2 | MIC95 [1, 27]: 2 µM; MIC95 [5]: 32 µM; MIC95 [6]: 1 µM; MBC>99.9 [21]: 1 µM; MIC95 [7]: 64 µM; MIC95 [8]: 32 µM; MIC95 [9]: 8 µM; MBC>99.9 [22]: 64 µM; MIC95 [11]: 32 µM; MIC95 [12]: > 128 µM; MBC>99.9 [23]: 4 µM; MBC>99.9 [13]: 4 µM; MBC>99.9 [14]: > 128 µM; MIC95 [16]: 2 µM; MBC>99.9 [24]: 64 µM; MBC>99.9 [18]: 1 µM
